{"source": "ChEMBL document CHEMBL4041524", "about": "“Synthesis and Characterization of a Novel γ-Aminobutyric Acid Type A (GABAA) Receptor Ligand That Combines Outstanding Metabolic Stability, Pharmacokinetics, and Anxiolytic Efficacy” (J Med Chem, 2016)", "key": {"[1]": {"target": "GABA-A receptor; alpha-1/beta-3/gamma-2 (Homo sapiens) (UniProt P14867+P18507+P28472)", "test": "Modulation of recombinant GABA alpha1beta3gamma2 receptor (unknown origin) expressed in Xenopus laevis oocytes assessed as change in GABA-induced EC(3 to 6) current at 10 uM by two-electrode voltage clamp assay", "type": "cell-based", "procedure,_shortened": "(§1)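 Xenopus laevis oocytes expressing α1, α2, α3 or α5 β3γ2 GABAARs were recorded by two-electrode voltage clamp. Modulation of the GABA EC3-6 current (taken as 100%) was tested at 100 nM, 1 μM and 10 μM in the same cells. Values are mean ± SEM, n = 3–4.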"}, "[2]": {"test_system": "Rattus norvegicus", "test": "Anxiolytic like activity in water-deprived Sprague-Dawley rat assessed as increase in water drinking time during punished period at 3 mg/kg, po administered 30 mins prior to testing by Vogel conflict test relative to control", "type": "functional, organism-based", "procedure,_shortened": "(§2)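 Water-deprived male Sprague-Dawley rats (n = 6–8) drank during unpunished and punished periods, with licking suppressed by mild shock in punished periods. Compounds were given 30 min before testing. Analysis was ANOVA with Dunnett's test.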"}, "[3]": {"test_system": "Liver", "test": "Metabolic stability in human liver microsomes assessed as compound remaining at 4 uM measured after 30 mins in presence of NADPH by LC-MS/MS analysis", "type": "ADME, microsome", "settings": "0.5 h", "procedure,_shortened": "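Human, mouse or rat liver microsomes were incubated with compound at 4 μM final for 30 min at 37 °C (n = 1). Percent of parent remaining was quantified by LC-MS/MS.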"}, "[4]": {"target": "GABA-A receptor; alpha-5/beta-3/gamma-2 (Homo sapiens) (UniProt P18507+P28472+P31644)", "test": "Modulation of recombinant GABA alpha5beta3gamma2 receptor (unknown origin) expressed in Xenopus laevis oocytes assessed as change in GABA-induced EC(3 to 6) current by two-electrode voltage clamp assay", "type": "cell-based", "procedure,_shortened": "as §1"}, "[5]": {"test_system": "Brain", "test": "Fraction unbound in rat brain by equilibrium dialysis method", "type": "ADME, tissue-based", "procedure,_shortened": "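Fraction unbound was determined in vitro by equilibrium dialysis with rat plasma protein and rat brain.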"}, "[6]": {"target": "T1, GABA-A receptor; alpha-3/beta-3/gamma-2 (Homo sapiens, UniProt P18507+P28472+P34903)", "T1 sequence (P18507 whole entry)": "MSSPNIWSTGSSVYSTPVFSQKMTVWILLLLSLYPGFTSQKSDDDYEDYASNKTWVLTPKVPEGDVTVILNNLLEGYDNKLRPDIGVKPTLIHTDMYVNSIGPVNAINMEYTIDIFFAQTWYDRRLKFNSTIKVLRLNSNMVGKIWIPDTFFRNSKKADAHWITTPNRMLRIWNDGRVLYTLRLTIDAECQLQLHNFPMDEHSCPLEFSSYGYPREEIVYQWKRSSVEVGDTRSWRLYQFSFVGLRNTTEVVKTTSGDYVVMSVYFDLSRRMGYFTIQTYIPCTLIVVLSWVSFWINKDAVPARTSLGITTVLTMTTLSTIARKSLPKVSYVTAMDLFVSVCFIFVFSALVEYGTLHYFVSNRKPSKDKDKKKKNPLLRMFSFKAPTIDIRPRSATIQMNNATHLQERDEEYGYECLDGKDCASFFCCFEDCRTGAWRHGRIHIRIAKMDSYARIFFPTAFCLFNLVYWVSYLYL", "T1 sequence (P28472 whole entry)": "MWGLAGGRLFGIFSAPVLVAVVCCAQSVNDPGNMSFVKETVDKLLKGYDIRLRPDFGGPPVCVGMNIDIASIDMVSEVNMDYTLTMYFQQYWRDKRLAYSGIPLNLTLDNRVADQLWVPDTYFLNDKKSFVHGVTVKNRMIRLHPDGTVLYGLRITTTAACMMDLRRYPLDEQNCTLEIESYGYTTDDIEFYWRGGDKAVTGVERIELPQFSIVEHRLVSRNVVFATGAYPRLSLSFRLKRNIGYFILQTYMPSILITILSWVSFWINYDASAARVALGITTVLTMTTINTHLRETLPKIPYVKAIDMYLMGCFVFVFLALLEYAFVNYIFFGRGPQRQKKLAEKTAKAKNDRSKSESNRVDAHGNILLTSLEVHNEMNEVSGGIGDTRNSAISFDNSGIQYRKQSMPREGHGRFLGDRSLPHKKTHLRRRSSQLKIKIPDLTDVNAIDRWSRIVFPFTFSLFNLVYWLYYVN", "T1 sequence (P34903 whole entry)": "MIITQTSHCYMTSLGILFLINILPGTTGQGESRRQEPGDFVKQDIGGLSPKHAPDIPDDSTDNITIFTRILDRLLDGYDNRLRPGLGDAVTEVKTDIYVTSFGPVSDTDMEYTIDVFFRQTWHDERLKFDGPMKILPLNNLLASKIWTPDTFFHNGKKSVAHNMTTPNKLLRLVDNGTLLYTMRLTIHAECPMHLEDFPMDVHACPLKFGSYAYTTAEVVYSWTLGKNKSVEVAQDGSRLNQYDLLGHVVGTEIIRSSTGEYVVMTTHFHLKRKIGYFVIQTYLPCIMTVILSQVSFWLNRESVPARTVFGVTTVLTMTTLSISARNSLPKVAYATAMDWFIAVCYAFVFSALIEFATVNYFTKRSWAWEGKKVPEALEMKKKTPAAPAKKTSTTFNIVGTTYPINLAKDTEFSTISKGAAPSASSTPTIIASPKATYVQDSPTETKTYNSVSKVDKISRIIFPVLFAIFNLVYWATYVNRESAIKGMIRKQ", "test": "Modulation of recombinant human GABA alpha3beta3gamma2 receptor expressed in HEK293 cells assessed as change in GABA-induced current at -80 mV holding potential preincubated for 3 mins followed by co-administration of GABA by electrophysiology method", "type": "cell-based"}, "[7]": {"test_system": "Rattus norvegicus", "test": "Anxiolytic like activity in water-deprived Sprague-Dawley rat assessed as increase in water drinking time during punished period at 60 mg/kg, po administered 30 mins prior to testing by Vogel conflict test relative to control", "type": "functional", "procedure,_shortened": "as §2"}, "[8]": {"test": "Volume of distribution at steady state in femoral artery/vein cannulated Sprague-Dawley rat at 1 mg/kg, iv administered […] as single dose by LC-MS/MS analysis", "type": "ADME, organism-based", "settings": "in vivo, read-out: Vdss", "procedure,_shortened": "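Male Sprague-Dawley rats (n = 3 per time point) were dosed i.v. at 1 mg/kg. Plasma concentrations were measured at set time points, and Vdss was taken from the plasma concentration–time profile.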"}, "[9]": {"test": "Cytotoxicity against HEK293T cells assessed as viable cells measured after 18 hrs by CellTiter-Glo assay", "type": "cell-based, HEK-293T", "settings": "human, read-out: LD50", "procedure,_shortened": "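HEK293T cells were exposed to compound for 18 h (n = 4). Viable cells were quantified with CellTiter-Glo, and LD50 was derived.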"}, "[10]": {"test_system": "Rattus norvegicus", "test": "Anxiolytic like activity in water-deprived Sprague-Dawley rat assessed as increase in water drinking time during punished period at 20 mg/kg, po administered 30 mins prior to testing by Vogel conflict test relative to control", "type": "functional", "procedure,_shortened": "as §2"}}, "note": "The source made the active and inactive calls. The calls are words filed in the database; no cut-off is given here.", "data": [{"smiles": "C#Cc1ccc2c(c1)C(c1ccccn1)=NCc1c(-c3cnco3)ncn1-2", "values": [{"measurement": "Activity", "setting": "[1]", "result": 232, "unit": "%"}, {"measurement": "Activity", "setting": "[2]", "result": "inactive"}, {"measurement": "Stability", "setting": "[3]", "result": 91, "unit": "%"}, {"measurement": "Activity", "setting": "[4]", "result": "Dose-dependent effect"}, {"measurement": "Fu", "setting": "[5]", "result": 17.7, "unit": "%"}, {"measurement": "EC50", "setting": "[6]", "result": 205, "unit": "nM"}, {"measurement": "Activity", "setting": "[7]", "result": 200, "unit": "%"}, {"measurement": "Vd", "setting": "[8]", "result": 1.4, "unit": "L/kg"}, {"measurement": "CC50 at 18 h", "setting": "[9]", "result": "> 100000", "unit": "nM"}, {"measurement": "Activity", "setting": "[10]", "result": 330, "unit": "%"}]}]}
